# Source: ChEMBL document CHEMBL1629686, “Substrate selectivity and a novel role in inhibitor discrimination by residue 237 in the KPC-2 beta-lactamase” (Antimicrob Agents Chemother, 2010)
# Assays:
# Klebsiella pneumoniae [1] = assay: Selectivity index, Ratio of Kcat/Km for Klebsiella pneumoniae 1534 beta-lactamase KPC-2 T237S mutant to ratio of Kcat/Km for Klebsiella pneumoniae 1534 beta-lactamase KPC-2 by spectrophotometric analysis
# In short: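 Kinetics used purified enzymes in 10 mM PBS, pH 7.4, room temperature, with 10 nM enzyme and substrate in excess. Km and Vmax came from a Michaelis-Menten fit. kcat/Km of the variant was compared with wild type as ΔΔG = −RT ln of the kcat/Km ratio.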
# Klebsiella pneumoniae [2] = assay: Activity of Klebsiella pneumoniae 1534 beta-lactamase KPC-2 T237A mutant by spectrophotometric analysis
# In short: (§1)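 Purified KPC-2 variant enzymes (periplasmic lysate from E. coli, preparative isoelectric focusing). Hydrolysis followed by diode-array spectrophotometry in 10 mM PBS, pH 7.4, room temperature. Enzyme at 10 nM with substrate in molar excess for pseudo-first-order conditions. Vmax and Km came from a nonlinear least-squares Michaelis-Menten fit.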
# Klebsiella pneumoniae [3] = assay: Activity of Klebsiella pneumoniae 1534 beta-lactamase KPC-2 T237S mutant by spectrophotometric analysis; in short: as §1
# Escherichia coli [4] = assay: Antimicrobial activity against Escherichia coli DH10B harboring beta-lactamase KPC-2 T237W mutant by agar dilution method; type: functional; conditions: K-12 DH10B
# In short: (§2)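 LB agar dilution MICs followed CLSI criteria, with inocula applied by Steers replicator. […] Piperacillin-tazobactam was tested at an 8:1 ratio. Wild-type and mutant blaKPC-2 were carried on pBC SK(+), or wild type on pBR322-catI, in E. coli DH10B.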
# Escherichia coli [5] = assay: Antimicrobial activity against Escherichia coli DH10B harboring beta-lactamase KPC-2 T237D mutant by agar dilution method; type: functional; conditions: K-12 DH10B; in short: as §2
# Escherichia coli [6] = assay: Antimicrobial activity against Escherichia coli DH10B harboring plasmid pBR322-catI carrying beta-lactamase KPC-2 by agar dilution method; type: functional; conditions: K-12 DH10B; in short: as §2
# Escherichia coli [7] = assay: Antimicrobial activity against Escherichia coli DH10B harboring beta-lactamase KPC-2 T237S mutant by agar dilution method; type: functional; conditions: K-12 DH10B; in short: as §2
# Klebsiella pneumoniae [8] = assay: Antimicrobial activity against Klebsiella pneumoniae 1534 expressing beta-lactamase KPC-2 by agar dilution method; type: functional
# In short: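 MICs were determined by LB agar dilution following CLSI criteria, with a Steers replicator. […] Piperacillin-tazobactam was kept at an 8:1 ratio.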
# Klebsiella pneumoniae [9] = assay: Ratio of Kcat/Km for Klebsiella pneumoniae 1534 beta-lactamase KPC-2 T237S mutant by spectrophotometric analysis; in short: as §1
# Klebsiella pneumoniae [10] = assay: Ratio of Kcat/Km for Klebsiella pneumoniae 1534 beta-lactamase KPC-2 T237A mutant by spectrophotometric analysis; in short: as §1
# Escherichia coli [11] = assay: Antimicrobial activity against Escherichia coli DH10B harboring plasmid pBC SK(+) carrying wild type beta-lactamase KPC-2 by agar dilution method; type: functional; conditions: K-12 DH10B; in short: as §2
# [12] = Inhibition of Klebsiella pneumoniae 1534 beta-lactamase KPC-2 T237S mutant by competitive assay
# In short: (§3)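 Direct competition assay at steady state with purified enzyme at 10 nM. Inhibitor was varied from 5 μM to 5 mM, with nitrocefin 100 μM final as reporter substrate. 1/v0 was plotted against [I], and Ki(observed) was taken as y-intercept divided by slope. This was corrected by 1 + [S]/Km(nitrocefin).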
# Klebsiella pneumoniae [13] = assay: Ratio of Ki for Klebsiella pneumoniae 1534 beta-lactamase KPC-2 T237S mutant to Ki for Klebsiella pneumoniae wild type beta-lactamase KPC-2 by competitive assay; in short: as §3
# Klebsiella pneumoniae [14] = assay: Ratio of Ki for Klebsiella pneumoniae 1534 beta-lactamase KPC-2 T237A mutant to Ki for wild type Klebsiella pneumoniae beta-lactamase KPC-2 by competitive assay
# [15] = Inhibition of Klebsiella pneumoniae 1534 beta-lactamase KPC-2 T237A mutant by competitive assay; in short: as §3
Compound,fold change (FC) (Klebsiella pneumoniae [1]),Km (Klebsiella pneumoniae [2]) [µM],kcat (Klebsiella pneumoniae [2]) [s⁻¹],Km (Klebsiella pneumoniae [3]) [µM],kcat (Klebsiella pneumoniae [3]) [s⁻¹],MIC (Escherichia coli [4]) [µg/mL],MIC (Escherichia coli [5]) [µg/mL],MIC (Escherichia coli [6]) [µg/mL],MIC (Escherichia coli [7]) [µg/mL],MIC (Klebsiella pneumoniae [8]) [µg/mL],kcat/Km (Klebsiella pneumoniae [9]) [M⁻¹ s⁻¹],kcat/Km (Klebsiella pneumoniae [10]) [M⁻¹ s⁻¹],MIC (Escherichia coli [11]) [µg/mL],Ki [12] [µM],fold change (FC) (Klebsiella pneumoniae [13]),fold change (FC) (Klebsiella pneumoniae [14]),Ki [15] [µM]
C[C@@H](O)[C@H]1C(=O)N2C(C(=O)O)=C(SCCNC=N)C[C@H]12 [IMIPENEM ANHYDROUS],2.7,31,6.8,21,21,0.25,0.25,8,1,8,1e+06,220000,0.5,–,–,–,–
O=C(O)[C@H]1/C(=C/CO)O[C@@H]2CC(=O)N21 [CLAVULANIC ACID],–,–,–,–,–,–,–,–,–,–,–,–,–,13,1.7,5,55
